Results gathered from unrelated publications.
Each line is one published result; the experiments were not run side by side.
Target: Transient receptor potential cation channel subfamily M member 6 (TRPM6, Homo sapiens, UniProt Q9BX84)

Structure (SMILES)	effect on	technique	concentration	remaining binding [%]
CNCc1ccccc1-c1csc([C@@H](C)Nc2nc(C)nc3cc(OC)c(OC)cc23)c1	cell-free assay	competition with immobilised ligand	1 µM	91
CC1CCCN1c1nccc(-c2cnn3ncccc23)n1 (centres unmarked)	binding		1 µM	100
Cc1nc(C2CCN(C(=O)c3ccc(OC(F)(F)F)cc3N)CC2)c2ncc(N3CCN(C)CC3)cc2n1	cell-free assay	competition with immobilised ligand	1 µM	100
N[C@@H]1CCN(c2nccc(-c3cnn4ncccc34)n2)C1	binding		1 µM	100
COc1ccc2c(c1)O[C@@H](c1ccc(OC)c(OC)c1)C[C@H]2NC(=O)C1(c2ccc3c(c2)OC(F)(F)O3)CC1	cell-free assay	competition with immobilised ligand	1 µM	82
CN(C)c1nccc(-c2cnn3ncccc23)n1	binding		1 µM	100
O=C(c1ccc(Nc2nccc(-c3cc4ccccc4s3)n2)cc1)N1CCC(N2CCCC2)CC1	binding	competition with immobilised ligand	1 µM	100
C[C@H]1CCN(c2nccc(-c3cnn4ncccc34)n2)C1	binding		1 µM	94
O=C(c1ccc(Nc2ncc(Cl)c(-c3cc4ccccc4s3)n2)cc1)N1CCC(N2CCCC2)CC1	binding	competition with immobilised ligand	1 µM	100
Cc1c[nH]c2nccc(Oc3c(F)cc(Nc4cc(Cl)nc(N)n4)cc3F)c12	cell-free assay	competition with immobilised ligand	0.1 µM	83
CN(CCCC(F)(F)F)c1nccc(-c2cnn3ncccc23)n1	binding		1 µM	100
Nc1ncc2c(n1)-c1c([nH]c3ccc(C#CC4CC4)cc13)CCCC2	binding	competition with immobilised ligand	1 µM	75
O=C(Nc1c[nH]nc1C(=O)NC1CCNCC1)c1cc(F)cc(F)c1	binding	competition with immobilised ligand	1 µM	88
CCCCN(CCCC)C(=O)CN1C[C@H](c2cc(OC)c3c(c2)OCO3)[C@@H](C(=O)O)[C@@H]1CC(C)(C)CCC	cell-free assay	competition with immobilised ligand	1 µM	91.6
c1cncc(-c2cccc(Nc3nccc(NC4CCCCC4)n3)c2)c1	binding	competition with immobilised ligand	10 µM	97
F[C@@H]1CCN(c2nccc(-c3cnn4ncccc34)n2)C1	binding		1 µM	100
COc1cnc(Nc2cccc(S(N)(=O)=O)c2)nc1N1CCN(c2ccccc2)CC1	binding	competition with immobilised ligand	1 µM	90
CN(C)C(=O)Cn1cc(-c2nc([C@@](C)(c3ccc(-c4cnc(N)nc4)cc3)C3CC3)no2)cn1	cell-free assay	competition with immobilised ligand	1 µM	78
Cc1cnc(Nc2ccc(C(=O)N3CCC(N4CCCC4)CC3)cc2)nc1-c1cc2ccccc2s1	binding	competition with immobilised ligand	1 µM	100
FC(F)(F)Oc1cccc(-c2cnc3ccc(-c4ccncc4)nn23)c1	binding	competition with immobilised ligand	5 µM	84
